# A selection: hits, their analogues and other compounds. The true share with any hit is near 5.7%.
# T cruzi inh = blocks replication of Trypanosoma cruzi; T. cruzi beta-gal in NIH3T3, luminescence, 90 h; inhibition, % (test concentration not listed); actives 1.4% (n = 300,000); AID 1885;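 active means mean inhibition across valid replicates above about 55%, limit read from the data; inconclusive means mean below that limit but half or more replicates reach it; inactive means mean below it, under half of replicates reach it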;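 further: signal also drops with host cell toxicity which is not excluded here; higher percent means less beta-gal luminescence so fewer parasites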
#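 System – NIH/3T3 host cells with β-galactosidase reporter T. cruzi · Doses – single 50 nL compound addition per well in DMSO · Reagent – 5000 T. cruzi trypomastigotes/well · Medium – Low-serum DMEM with 2% FBS · Timing – ≥90 h infection period, 3 h prior cell attachment · Evaluation – parasite load inhibition, % · Technique – GalScreen luminescence, 60 min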
# SKKanGAS inh = blocks kanamycin growth of S. pyogenes SKKanGAS strain; BacTiter-Glo, 6 h; inhibition, % at 7.5 µM; actives 1.3% (n = 300,000); AID 1662;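 active means mean replicate score, as percent of positive control median, at least 50; inconclusive means mean below 50 but one replicate at or above 50; inactive means mean and every replicate below 50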;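 further: strain carries kanamycin resistance gene driven by streptokinase promoter and grows in 40 µg/ml kanamycin; loss of luminescence reflects streptokinase promoter inhibition or plain growth inhibition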
# Mdm2-MdmX inh = disrupts the human Mdm2-MdmX interaction; SaOS-2 split-luciferase Mdm2/MdmX complementation, luminescence; actives 3% (n = 330,000); inhibition, % at 8 µM; O15151+Q00987;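 active means inhibition of at least 50% at 8 µM in the primary screen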
# Target sequence (O15151 whole entry, looked up): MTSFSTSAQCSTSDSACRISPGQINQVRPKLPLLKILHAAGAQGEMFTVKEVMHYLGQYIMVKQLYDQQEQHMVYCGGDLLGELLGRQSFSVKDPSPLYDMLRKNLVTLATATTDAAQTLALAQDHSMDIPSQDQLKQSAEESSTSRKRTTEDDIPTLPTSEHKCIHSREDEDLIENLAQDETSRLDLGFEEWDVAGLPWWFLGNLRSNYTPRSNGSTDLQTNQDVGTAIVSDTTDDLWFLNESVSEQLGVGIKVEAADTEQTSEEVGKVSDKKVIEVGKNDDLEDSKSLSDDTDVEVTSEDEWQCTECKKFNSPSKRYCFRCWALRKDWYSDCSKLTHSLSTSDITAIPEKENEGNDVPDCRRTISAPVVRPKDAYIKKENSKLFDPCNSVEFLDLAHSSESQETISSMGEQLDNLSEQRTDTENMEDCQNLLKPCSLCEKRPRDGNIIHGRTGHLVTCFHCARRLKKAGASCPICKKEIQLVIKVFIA
# Target sequence (Q00987 whole entry, looked up): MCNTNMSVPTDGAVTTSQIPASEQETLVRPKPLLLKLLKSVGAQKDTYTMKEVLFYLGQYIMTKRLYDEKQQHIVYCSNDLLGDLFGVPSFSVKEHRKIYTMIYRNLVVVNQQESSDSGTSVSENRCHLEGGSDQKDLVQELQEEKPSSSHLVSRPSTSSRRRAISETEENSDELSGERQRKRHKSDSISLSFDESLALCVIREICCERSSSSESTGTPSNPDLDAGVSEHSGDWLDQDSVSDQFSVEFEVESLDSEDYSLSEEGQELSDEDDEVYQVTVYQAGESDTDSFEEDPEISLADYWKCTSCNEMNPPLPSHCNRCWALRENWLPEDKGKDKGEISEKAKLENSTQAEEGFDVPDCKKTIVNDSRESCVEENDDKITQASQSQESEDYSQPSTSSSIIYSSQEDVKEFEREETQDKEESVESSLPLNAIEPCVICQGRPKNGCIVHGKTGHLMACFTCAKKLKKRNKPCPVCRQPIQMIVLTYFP
# CSC inhib = cancer stem cell inhibition; inhibition, % at 7.5 µM; actives 1.1% (n = 300,000); cancer stem cell-like cells viability, luminescence; AID 2717; in the data active means inhibition above about 75%; inconclusive means no clear call, values can overlap the other calls; tested in HMLE shEcad cells
# Calb FLC = C. albicans growth modulation with fluconazole. C. albicans CaCi-2 + fluconazole, Alamar Blue growth, 48 h. growth inhibition, % (test concentration not listed). actives 0.57% (n = 300,000). AID 1979;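 active means growth inhibition above about 58% in most replicates, limit read from the data, passing the limit was not always enough; inconclusive means exactly half the replicates above a set limit; inactive means most replicates below a set limit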;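 further: all wells also contain fluconazole at 8 µg/ml as a sub-toxic cotreatment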
# Beta apoptosis = blocks beta cell apoptosis. INS-1E cytokine-induced death, ATP luminescence, 48 h; percent of positive-control rescue, neutral wells zero. protection from apoptosis, % (concentration not given with the values). actives 0.8% (n = 300,000). AID 435005;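 active means Every replicate reaches about 75%, or at least half do and their mean reaches it too, limit read from the data; inconclusive means At least half of replicates reach the limit but their mean does not; inactive means Under half of replicates reach the limit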;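 further: higher means more ATP so stronger rescue from cytokine killing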
# Numbers stand for hits; . = inactive; ? = inconclusive; / = not tested or not shown.
SMILES,T cruzi inh,SKKanGAS inh,Mdm2-MdmX inh,CSC inhib,Calb FLC,Beta apoptosis
COc1ccc(/C=N\NC(=O)c2ccccc2OC)cc1COc1c(F)c(F)c(F)c(F)c1F,.,.,.,.,.,.
CCCCC(=O)Nc1nc(C)c(-c2csc(Nc3cc(OC)ccc3OC)n2)s1,.,.,.,81.3,.,.
COc1ccc([C@@H]2[C@@H]3C(=O)N(C(C)(C)C)C(=O)[C@@H]3[C@]3(Cc4ccccc4)C(=O)N(c4ccc(OC)cc4)C(=O)N23)cc1,.,.,.,.,.,.
O=C(NNc1ccccc1Br)C(=O)n1ccc2ccccc21,.,.,.,85,.,.
CCn1nc(C(=O)NNC(=O)CCOc2cc(C)ccc2C)c2ccccc2c1=O,.,.,.,.,.,.
CN1CCN(C(=O)c2cc([N+](=O)[O-])cc([N+](=O)[O-])c2)CC1,.,.,.,.,.,.
COc1ccc2cc(C(=O)C3CCCN(C(=O)CCc4cnn(C)c4)C3)ccc2c1 (configuration not stated),.,.,.,.,.,.
COc1ccccc1C/C(N)=N/OC(=O)c1cccc([N+](=O)[O-])c1,.,.,.,.,.,.
CCCCOc1ccc(S(=O)(=O)N2CCN(c3ccc(N4CCN(CC)CC4)nn3)CC2)cc1,.,.,.,95,.,/
Cc1cc(C)cc(C(=O)NC(CC(N)=O)c2ccc(NC3CCCC3)c([N+](=O)[O-])c2)c1 (configuration not stated),.,.,.,.,.,.
Cc1cc(C(=O)NCC23CC4CC(CC(C4)C2)C3)c(C)o1,61,.,.,.,.,.
Cc1cc(NC(=O)COC(=O)[C@@H](NS(=O)(=O)c2ccc(Br)cc2)C(C)C)no1,.,.,.,.,111,.
COc1ccc(Cl)cc1NC(=O)CSc1nnc(Cc2ccc(C)cc2)c(=O)[nH]1,.,.,.,.,.,/
Cc1nn(-c2ccccc2)c2nc(N)c(C#N)c(-c3ccc(C(C)(C)C)cc3)c12,.,.,.,94,.,.
CC(C)(C)OC(=O)CC[C@@H](C(=O)NCCCCCCCCCCC(=O)N1CCN(C(=O)OC(C)(C)C)CC1)n1cc(CCCCCNC(=O)OC(C)(C)C)nn1,/,/,.,.,/,.
Cc1nc2ccccc2n1CCOc1ccccc1,.,.,.,.,.,.
O=C(c1cc2nc(-c3ccc(F)cc3)cc(C(F)(F)F)n2n1)N1CCCCC1c1cccnc1 (configuration not stated),95,.,.,.,.,.
Cc1cc(NN)nc(Cc2ccccc2)n1,.,.,.,.,.,.
CCN1CCN(c2ccc(S(=O)(=O)N3CCOCC3)cc2NC(=O)c2cccc([N+](=O)[O-])c2)CC1,/,/,.,.,/,.
CCn1cc(CN2CCCC(C(=O)c3ccc(-c4ccccc4)c(F)c3)C2)cn1 (configuration not stated),55,.,.,.,.,.
CCCCn1c(N)c(N(CC(C)C)C(=O)c2cccc(S(=O)(=O)N3CCN(C)CC3)c2)c(=O)[nH]c1=O,.,.,.,.,.,.
COc1ccc(NC(=S)N(Cc2ccc(C)cc2)Cc2ccccn2)cc1,77,.,.,.,.,.
Cc1ccc2nc(-c3ccc(NS(=O)(=O)c4ccc(F)cc4)cc3)sc2c1,.,76,.,/,.,.
CC(C)C(=O)NNC(=O)CSc1nc(C2CCCCC2)nc2ccccc12,.,.,.,.,.,.
Cc1ccc(C)c(/C=N/NC(=S)NCCc2ccccc2)c1,.,54,.,.,.,.
SMILES,T cruzi inh,SKKanGAS inh,Mdm2-MdmX inh,CSC inhib,Calb FLC,Beta apoptosis
COc1cc(OC)c(NC(=O)c2sc3ncn(CC(=O)N4CCN(c5ccccn5)CC4)c(=O)c3c2C)cc1Cl,.,50,.,.,.,.
COc1ccc(-n2nc3c(N4CCC(C(=O)N5CCCCCC5)CC4)nnc(C)c3c2C)cc1,59.3,.,.,.,.,.
CC1=C(C(=O)Nc2ccc(C(=O)NCCCN3CCCCC3)cc2)SCCO1,.,.,.,.,.,.
Cc1ccccc1-n1cnc2cc(NCc3cccs3)ccc21,.,50,.,.,.,.
O=c1c2c3c(sc2n2cnnc2n1CCc1ccccc1)CCCC3,.,.,.,/,.,.
CCOC(=O)CC(NC(=O)C(CC)c1ccccc1)c1ccccc1Cl (configuration not stated),.,.,.,.,.,.

# Screens from PubChem BioAssay.
